Among the data in ChEMBL document CHEMBL3393007, “IND-2, a pyrimido[1″,2″:1,5]pyrazolo[3,4-b]quinoline derivative, circumvents multi-drug resistance and causes apoptosis in colon cancer cells” (Bioorg Med Chem, 2015) are IC50 values, retold here.

Where only a bound is given, the exact number is not on record here.

Experiment [1] can be described thus: Cytotoxicity against human HCT116 cells after 72 hrs by MTT assay. The conditions noted are these: HCT-116, 72 h. The format is functional, cell-based. The essentials: (§1)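 HCT-116, HCT-15, HT-29, DU-145, PC-3 or HEK293/pcDNA3.1 cells in DMEM with 10% FBS were trypsinised and seeded at 5×10^3 cells/well. They received compound at 0.1–100 μM for 72 hr, then MTT (4 mg/mL) for 4 hr. Formazan was dissolved in DMSO and A570 read. IC50 by Bliss method from survival curves; ≥3 experiments, each in triplicate.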

Experiment [2] in a line: Cytotoxicity against human S1 cells after 72 hrs by MTT assay. The format is functional, cell-based. The conditions noted are these: S1, 72 h. In outline: (§2)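 Seeding was 6×10^3 cells/well (MDCK, NIH/3T3, MCF-7, MDA-MB-231, LS-180, LS-174, LoVo, S1) after trypsinisation, in DMEM with 10% FBS. Compound at 0.1–100 μM for 72 hr, then MTT (4 mg/mL) for 4 hr. Formazan dissolved in DMSO, absorbance at 570 nm. IC50 by Bliss method; means ± SD, ≥3 experiments in triplicate.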

The nature of experiment [3]: Cytotoxicity against human PC3 cells after 72 hrs by MTT assay. The format is functional, cell-based. As to conditions: PC-3, 72 h. In outline:
as §1

Another experiment has as its system 2008. As to the kind of experiment: Cytotoxicity against human 2008 cells after 72 hrs by MTT assay. The experiment is classed as functional, cell-based. As to conditions: Homo sapiens, 2008, 72 h. In outline: (§3)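 MTT assay over 0.1–100 μM with a 72 hr exposure, then 4 hr with MTT (4 mg/mL). Formazan dissolved in DMSO, A570 read. IC50 from survival curves (Bliss method); three independent experiments in triplicate; 100 μM taken as cut-off.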

The next experiment deals with A2780. As to the kind of experiment: Cytotoxicity against human A2780 cells after 72 hrs by MTT assay. The format is functional, cell-based. The conditions noted are these: A2780, 72 h. The essentials:
as §3

A further experiment relates to HepG2. Description: Cytotoxicity against human HepG2 cells after 72 hrs by MTT assay. The format is functional, cell-based. As to conditions: HepG2, 72 h. The essentials:
as §3

A further experiment deals with MCF7. As to the kind of experiment: Cytotoxicity against human MCF7 cells after 72 hrs by MTT assay. The experiment is classed as functional, cell-based. As to conditions: MCF7, 72 h. The essentials:
as §2

The subject of the next experiment is MDA-MB-231. Description: Cytotoxicity against human MDA-MB-231 cells after 72 hrs by MTT assay. The experiment is classed as functional, cell-based. The conditions noted are these: MDA-MB-231, 72 h. The essentials:
as §2

The test system of another experiment is MDCK. As to the kind of experiment: Cytotoxicity against MDCK cells after 72 hrs by MTT assay. The experiment is classed as cell-based. The conditions noted are these: Canis lupus familiaris. The essentials:
as §2

Experiment [4] is described as follows: Cytotoxicity against mouse NIH/3T3 cells after 72 hrs by MTT assay. The experiment is classed as cell-based. As to conditions: NIH3T3, 72 h. The essentials:
as §2

The subject of a further experiment is HEK293. As to the kind of experiment: Cytotoxicity against HEK293 cells expressing pcDNA3.1 after 72 hrs by MTT assay. As to conditions: Homo sapiens, HEK293, 72 h. The format is cell-based. In outline:
as §1

The test system of another experiment is DU-145. As to the kind of experiment: Cytotoxicity against human DU145 cells after 72 hrs by MTT assay. The conditions noted are these: DU-145, 72 h. The format is functional, cell-based. The essentials: as §1

With `Cc1cc(N2CCOCC2)n2nc3nc4ccccc4cc3c2n1`, the half-maximal inhibitory concentration (IC50) in experiment [1] is 88.9 µM; in experiment [2], 67.4 µM; in experiment [3] it was 78.3 µM; in the experiment with 2008, above 100 µM; with A2780, above 100 µM; in the experiment with HepG2 it was above 100 µM. Besides, the IC50 in the experiment with MCF7 was 98.4 µM; in the experiment with MDA-MB-231 it was 88.2 µM; in the experiment on MDCK it was above 100 µM; in [4], above 100 µM.

Take `Cc1cc(NCCCN(C)C)n2nc3nc4ccccc4cc3c2n1`: the IC50 in experiment [2] was 83.4 µM; in [3], 60.5 µM; in the experiment with 2008, 87.6 µM; in the experiment with A2780, 65.8 µM; in the experiment on HepG2, 73.2 µM; with MCF7, above 100 µM. In addition, the values for the IC50 (in experiment [4]; in the experiment on HEK293) were above 100 µM and 39.9 µM, respectively.

Regarding `Cc1cc(N(C)C)n2nc3nc4ccccc4cc3c2n1`, the IC50 in experiment [1] was determined as 53.6 µM; in experiment [2], 58.3 µM; in [3], 88.8 µM; with DU-145 it was 28.6 µM; with 2008, 47.9 µM; with A2780 it was 49.9 µM. Moreover, the IC50 stood at 67.9 µM with HepG2, 79.6 µM with MCF7 and 44.8 µM in the experiment on MDA-MB-231.

Consider `CCN(CC)CCCNc1cc(C)nc2c3cc4ccccc4nc3nn12`, for which the IC50 in [2] came out at 53.7 µM; in [3], 78.5 µM; with 2008, 65.3 µM; in the experiment on A2780, 55.7 µM; in the experiment on HepG2, 89.9 µM; in the experiment on MDA-MB-231, 34.6 µM. The concentration for half-maximal inhibition (IC50) in experiment [4] was above 100 µM; with HEK293, 41.8 µM.

For `CCN(CC)CCNc1cc(C)nc2c3cc4ccccc4nc3nn12`, the concentration for half-maximal inhibition (IC50) in [2] came out at 44.6 µM; in experiment [3], 62.5 µM; with 2008, 78.1 µM; in the experiment on A2780 it was 87.5 µM; with HepG2, 67.4 µM; in the experiment with MCF7, 53.5 µM. Also, the IC50 with MDA-MB-231 stood at 58.8 µM; in the experiment with MDCK, 41.6 µM; in experiment [4] it was 48.2 µM.
